Test results published in ChEMBL document CHEMBL3352732, “Nannozinones and sorazinones, unprecedented pyrazinones from myxobacteria” (J Nat Prod, 2014).
Values after ≈ are worked out from the molar mass of the structure shown.

Columns and labels:
Trichosporon oleaginosus = experiment: Antimicrobial activity against Trichosporon oleaginosus 11815 after 24 to 48 hrs by serial dilution method; assay type: functional; conditions: Cutaneotrichosporon oleaginosum
Outline: (§1)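 Yeasts and filamentous fungi tested in MYC medium (1.0% glucose, 1.0% phytone peptone, 50 mM HEPES, pH 7.0). Aliquots of 2 and 20 μL from 1 mg/mL stock, 1:1 serial dilution in 0.15 mL medium in microtiter plates. Incubated at 30 °C with shaking at 160 rpm for 24−48 h. MIC read as the lowest concentration with no visible growth.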

Mucor hiemalis = experiment: Antimicrobial activity against Mucor hiemalis 2656 after 24 to 48 hrs by serial dilution method; assay type: functional; outline: as §1
L929 = experiment: Cytotoxicity against mouse L929 cells by MTT assay; assay type: functional, cell-based
Outline: (§2)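 MTT assay in 96-well plates, giving IC50. Media: DMEM for KB-3-1, A431, A549 and L929; F12K for PC-3; RPMI for MCF-7; EBM-2 for HUVEC; McCoy's for SKOV-3. All media had 10% FBS, and cells were kept at 37 °C under 10% CO2. Methanol served as negative control and epothilone A as positive control.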

HUVEC = experiment: Cytotoxicity against HUVEC cells by MTT assay; assay type: functional, cell-based; conditions: Homo sapiens; outline: as §2
A-431 = experiment: Cytotoxicity against human A431 cells by MTT assay; assay type: functional, cell-based; outline: as §2
[1] = Cytotoxicity against human PC3 cells by MTT assay; assay type: functional, cell-based; conditions: PC-3; outline: as §2
[2] = Cytotoxicity against human KB3-1 cells by MTT assay; assay type: functional, cell-based; conditions: KB 3-1; outline: as §2
MCF7 = experiment: Cytotoxicity against human MCF7 cells by MTT assay; assay type: functional, cell-based; outline: as §2
A549 = experiment: Cytotoxicity against human A549 cells by MTT assay; assay type: functional, cell-based; outline: as §2
[3] = Cytotoxicity against human SKOV3 cells by MTT assay; assay type: functional, cell-based; conditions: SK-OV-3; outline: as §2
Nocardia sp. = experiment: Antimicrobial activity against Nocardia sp. 43069 after 24 to 48 hrs by serial dilution method; assay type: functional
Outline: (§3)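 Compounds from 1 mg/mL stock, 2 and 20 μL aliquots, serially diluted 1:1 in 0.15 mL medium in microtiter plates. Shaken at 160 rpm, 30 °C, 24−48 h. MIC is the lowest concentration preventing visible growth.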

Staphylococcus aureus = experiment: Antimicrobial activity against Staphylococcus aureus 346 after 24 to 48 hrs by serial dilution method; assay type: functional; outline: as §3
[4] = test system: Mycolicibacterium diernhoferi; experiment: Antimicrobial activity against Mycobacterium diernhoferi 43542 after 24 to 48 hrs by serial dilution method; assay type: functional; outline: as §3
Paenibacillus polymyxa = experiment: Antimicrobial activity against Paenibacillus polymyxa 36 after 24 to 48 hrs by serial dilution method; assay type: functional; outline: as §3
Escherichia coli = experiment: Antimicrobial activity against Escherichia coli 1116 after 24 to 48 hrs by serial dilution method; assay type: functional; outline: as §3
[5] = test system: Chromobacterium violaceum; experiment: Antimicrobial activity against Chromobacterium violaceum 30191 after 24 to 48 hrs by serial dilution method; assay type: functional; outline: as §3
Pseudomonas aeruginosa = experiment: Antimicrobial activity against Pseudomonas aeruginosa 50071 after 24 to 48 hrs by serial dilution method; assay type: functional; outline: as §3
Saccharomyces cerevisiae = experiment: Antimicrobial activity against Saccharomyces cerevisiae 70449 after 24 to 48 hrs by serial dilution method; assay type: functional; outline: as §1
Candida albicans = experiment: Antimicrobial activity against Candida albicans 1665 after 24 to 48 hrs by serial dilution method; assay type: functional; outline: as §1
Wickerhamomyces anomalus = experiment: Antimicrobial activity against Wickerhamomyces anomalus 6766 after 24 to 48 hrs by serial dilution method; assay type: functional; outline: as §1

Compound	MIC (Trichosporon oleaginosus) [µg/mL]	MIC (Mucor hiemalis) [µg/mL]	IC50 (L929) [µM]	IC50 (HUVEC) [µM]	IC50 (A-431) [µM]	IC50 [1] [µM]	IC50 [2] [µM]	IC50 (MCF7) [µM]	IC50 (A549) [µM]	IC50 [3] [µM]	MIC (Nocardia sp.) [µg/mL]	MIC (Staphylococcus aureus) [µg/mL]	MIC [4] [µg/mL]	MIC (Paenibacillus polymyxa) [µg/mL]	MIC (Escherichia coli) [µg/mL]	MIC [5] [µg/mL]	MIC (Pseudomonas aeruginosa) [µg/mL]	MIC (Saccharomyces cerevisiae) [µg/mL]	MIC (Candida albicans) [µg/mL]	MIC (Wickerhamomyces anomalus; Hansenula anomala) [µg/mL]	other results
CC(=O)c1c(Cc2ccccc2)[nH]c(=O)c2cccn12	> 66.6	> 66.6	> 37.6	15.5	8.45	16.9	5.3	14.1	8.7	2.4	66.6 (≈ 250 µM)	> 66.6	> 66.6	> 66.6	> 66.6	> 66.6	> 66.6	> 66.6	> 66.6	> 66.6	–
GENTAMICIN	–	–	–	–	–	–	–	–	–	–	–	–	–	–	–	–	42	–	–	–	–
COC(=O)[C@H](CCCCN(O)C(=O)/C=C/c1ccccc1)NC(=O)CC(O)(CC(=O)N[C@@H](CCCCN(O)C(=O)/C=C/c1ccccc1)C(=O)OC)C(=O)O	66.6 (≈ 86.6 µM)	> 66.6	1.82	0.05	0.1	0.19	0.05	0.22	0.12	1.95	> 66.6	> 66.6	> 66.6	> 66.6	> 66.6	> 66.6	> 66.6	> 66.6	33.3 (≈ 43.3 µM)	> 66.6	–
NYSTATIN	4.2	2.1	–	–	–	–	–	–	–	–	–	–	–	–	–	–	–	16.6	8.3	–	MIC (Wickerhamomyces anomalus): 16.6 µg/mL
Cc1nc(Cc2ccccc2)c(O)nc1Cc1ccccc1	> 66.6	> 66.6	> 34.5	–	–	> 34.5	> 34.5	> 34.5	> 34.5	> 34.5	67 (≈ 231 µM)	> 66.6	> 66.6	> 66.6	> 66.6	> 66.6	> 66.6	> 66.6	> 66.6	> 66.6	–
CN(C)[C@@H]1C(O)=C(C(N)=O)C(=O)[C@@]2(O)C(O)=C3C(=O)c4c(O)cccc4[C@@](C)(O)[C@H]3[C@H](O)[C@@H]12.Cl [OXYTETRACYCLINE HYDROCHLORIDE]	–	–	–	–	–	–	–	–	–	–	0.52	0.52	0.52	6.7	0.42	1	–	–	–	–	–
C/C(=C\c1csc(C)n1)[C@@H]1C[C@@H]2O[C@@H]2CCC[C@H](C)[C@H](O)[C@@H](C)C(=O)C(C)(C)[C@@H](O)CC(=O)O1 [EPOTHILONE A]	–	–	0.0077	–	–	0.0024	0.0096	0.0022	–	0.0013	–	–	–	–	–	–	–	–	–	–	–
O=c1cnc(CCc2ccccc2)c2n1CCC2	66.6 (≈ 277 µM)	33.3 (≈ 139 µM)	> 41.5	> 41.5	> 41.5	> 41.5	> 41.5	> 41.5	> 41.5	> 41.5	66.6 (≈ 277 µM)	66.6 (≈ 277 µM)	33.3 (≈ 139 µM)	66.6 (≈ 277 µM)	66.6 (≈ 277 µM)	66.6 (≈ 277 µM)	66.6 (≈ 277 µM)	66.6 (≈ 277 µM)	33.3 (≈ 139 µM)	> 66.6	–
Cc1ccn2c(=O)c3cccn3c(=O)c12	> 66.6	> 66.6	> 50	–	–	> 50	> 50	> 50	> 50	> 50	16.6 (≈ 82.9 µM)	> 66.6	> 66.6	> 66.6	> 66.6	> 66.6	> 66.6	> 66.6	> 66.6	66.6 (≈ 333 µM)	–
COC(=O)c1c[nH]c2ccccc12	> 66.6	> 66.6	> 56.8	–	–	> 56.8	> 56.8	> 56.8	> 56.8	> 56.8	33.3 (≈ 190 µM)	> 66.6	> 66.6	> 66.6	> 66.6	> 66.6	> 66.6	> 66.6	> 66.6	> 66.6	–
